Test results: ChEMBL document CHEMBL1152188, “Alpha-S-GalCer: synthesis and evaluation for iNKT cell stimulation” (Bioorg Med Chem Lett, 2008)
The source made the active and inactive calls.

Key:
iNKT [1] = assay: Induction of cell proliferation in C57BL/6 mouse iNKT cells at 200 ng/mL after 24 hrs by CFSE dilution; format: functional, cell-based
Procedure, shortened: (§1)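 Splenocytes isolated from NOD or C57Bl/6 mice, labeled with CFSE and stimulated with the glycolipid in vitro. Proliferation read as CFSE dilution at 24 and 48 h.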

iNKT [2] = assay: Induction of cell proliferation in C57BL/6 mouse iNKT cells at 200 ng/mL after 48 hrs by CFSE dilution; format: functional, cell-based; procedure, shortened: as §1
iNKT [3] = assay: Induction of cytokine expression in C57BL/6 mouse iNKT cells at 200 ng/mL after 24 hrs by intracellular staining for IFN-gamma; format: functional, cell-based
Procedure, shortened: (§2)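 Splenocytes from NOD or C57Bl/6 mice, CFSE-labeled and stimulated in vitro with the glycolipid. Cytokine induction measured by intracellular IFNγ staining at 24 and 48 h.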

iNKT [4] = assay: Induction of cytokine expression in NOD mouse iNKT cells at 100 ng/mL after 48 hrs by intracellular staining for IFN-gamma; format: functional, cell-based; procedure, shortened: as §2
iNKT [5] = assay: Induction of cytokine expression in C57BL/6 mouse iNKT cells at 100 ng/mL after 24 hrs by intracellular staining for IFN-gamma; format: functional, cell-based; procedure, shortened: as §2
iNKT [6] = assay: Induction of cell proliferation in C57BL/6 mouse iNKT cells at 100 ng/mL after 48 hrs by CFSE dilution; format: functional, cell-based; procedure, shortened: as §1
Mus musculus [7] = assay: Activation of iNKT cells in NOD mouse assessed as cell frequency at 5 or 10 ug, ip by FACS analysis; format: functional, organism-based
Procedure, shortened: (§3)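 Lipid given intraperitoneally to NOD or C57Bl/6 mice in PBS with […] Tween-20 (200 μg/mL). iNKT cell frequency and intracellular cytokine expression read by flow cytometry (FACS).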

Mus musculus [8] = assay: Activation of iNKT cells in C57BL/6 mouse assessed as cell frequency at 5 or 10 ug, ip by FACS analysis; format: functional, organism-based; procedure, shortened: as §3
iNKT [9] = assay: Induction of cell proliferation in NOD mouse iNKT cells at 100 ng/mL after 48 hrs by CFSE dilution; format: functional, cell-based; procedure, shortened: as §1
iNKT [10] = assay: Induction of cell proliferation in C57BL/6 mouse iNKT cells at 100 ng/mL after 24 hrs by CFSE dilution; format: functional, cell-based; procedure, shortened: as §1
iNKT [11] = assay: Induction of cytokine expression in NOD mouse iNKT cells at 200 ng/mL after 24 hrs by intracellular staining for IFN-gamma; format: functional, cell-based; procedure, shortened: as §2
iNKT [12] = assay: Induction of cytokine expression in NOD mouse iNKT cells at 100 ng/mL after 24 hrs by intracellular staining for IFN-gamma; format: functional, cell-based; procedure, shortened: as §2
iNKT [13] = assay: Induction of cell proliferation in NOD mouse iNKT cells at 100 ng/mL after 24 hrs by CFSE dilution; format: functional, cell-based; procedure, shortened: as §1
Mus musculus [14] = assay: Activation of iNKT cells in NOD mouse assessed as intracellular cytokine expression at 5 or 10 ug, ip by FACS analysis; format: functional, organism-based; procedure, shortened: as §3
iNKT [15] = assay: Induction of cytokine expression in C57BL/6 mouse iNKT cells at 200 ng/mL after 48 hrs by intracellular staining for IFN-gamma; format: functional, cell-based; procedure, shortened: as §2
Mus musculus [16] = assay: Activation of iNKT cells in C57BL/6 mouse assessed as intracellular cytokine expression at 5 or 10 ug, ip by FACS analysis; format: functional, organism-based; procedure, shortened: as §3
iNKT [17] = assay: Induction of cell proliferation in NOD mouse iNKT cells at 200 ng/mL after 48 hrs by CFSE dilution; format: functional, cell-based; procedure, shortened: as §1
iNKT [18] = assay: Induction of cytokine expression in C57BL/6 mouse iNKT cells at 100 ng/mL after 48 hrs by intracellular staining for IFN-gamma; format: functional, cell-based; procedure, shortened: as §2
iNKT [19] = assay: Induction of cell proliferation in NOD mouse iNKT cells at 200 ng/mL after 24 hrs by CFSE dilution; format: functional, cell-based; procedure, shortened: as §1
iNKT [20] = assay: Induction of cytokine expression in NOD mouse iNKT cells at 200 ng/mL after 48 hrs by intracellular staining for IFN-gamma; format: functional, cell-based; procedure, shortened: as §2

Measured: Activity

CCCCCCCCCCCCCCCCCCCCCCCCCC(=O)N[C@@H](CS[C@H]1O[C@H](CO)[C@H](O)[C@H](O)[C@H]1O)[C@H](O)[C@H](O)CCCCCCCCCCCCCC
inactive: iNKT [1] | iNKT [2] | iNKT [3] | iNKT [4] | iNKT [5] | iNKT [6] | Mus musculus [7] | Mus musculus [8] | iNKT [9] | iNKT [10] | iNKT [11] | iNKT [12] | iNKT [13] | Mus musculus [14] | iNKT [15] | Mus musculus [16] | iNKT [17] | iNKT [18] | iNKT [19] | iNKT [20]
